# Measurements of several laboratories.
# Lines come from different studies, so protocols differ.
# Target: Hormonally up-regulated neu tumor-associated kinase (HUNK, Homo sapiens, UniProt P57058)
# One construct used (P57058 1-714): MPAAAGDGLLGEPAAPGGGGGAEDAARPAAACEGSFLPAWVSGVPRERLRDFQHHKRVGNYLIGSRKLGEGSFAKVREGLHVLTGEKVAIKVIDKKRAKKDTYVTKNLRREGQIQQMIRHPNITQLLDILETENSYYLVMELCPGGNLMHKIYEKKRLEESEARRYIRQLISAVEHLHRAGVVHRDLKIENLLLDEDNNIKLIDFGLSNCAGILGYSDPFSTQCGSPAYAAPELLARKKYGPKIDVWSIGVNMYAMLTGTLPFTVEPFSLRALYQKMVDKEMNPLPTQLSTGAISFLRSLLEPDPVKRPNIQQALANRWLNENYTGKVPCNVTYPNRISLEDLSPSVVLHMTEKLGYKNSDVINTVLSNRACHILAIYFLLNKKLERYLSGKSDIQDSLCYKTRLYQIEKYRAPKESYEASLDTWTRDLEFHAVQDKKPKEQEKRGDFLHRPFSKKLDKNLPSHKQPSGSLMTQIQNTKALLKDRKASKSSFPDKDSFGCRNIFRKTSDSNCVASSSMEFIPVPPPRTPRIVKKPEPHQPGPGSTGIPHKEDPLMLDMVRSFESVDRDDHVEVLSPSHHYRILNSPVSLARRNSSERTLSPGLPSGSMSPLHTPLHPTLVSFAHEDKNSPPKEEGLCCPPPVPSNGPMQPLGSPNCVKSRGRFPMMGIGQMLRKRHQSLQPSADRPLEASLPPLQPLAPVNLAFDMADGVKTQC
Structure (SMILES),read-out,technique,concentration,remaining binding
COc1ncc2cc3ccccc3nc2c1C#N,cell-free assay,competition with immobilised ligand,5 µM,100%
Cc1cnc(Nc2ccc(C(=O)N3CCC(N4CCCC4)CC3)cc2)nc1-c1cc2ccccc2s1,binding,competition with immobilised ligand,1 µM,100%
CC1CCCN1c1nccc(-c2cnn3ncccc23)n1 (stereo not shown),binding,,1 µM,100%
COc1cnc(Nc2cccc(S(N)(=O)=O)c2)nc1N1CCN(c2ccccc2)C(=O)C1,binding,competition with immobilised ligand,1 µM,100%
Cc1cc(C)c(-n2ccn3nc(-c4cccnc4)cc23)cc1NC(=O)c1cc(C#N)cc(S(F)(F)(F)(F)F)c1,cell-free assay,competition with immobilised ligand,0.1 µM,83%
O=C(Nc1c[nH]nc1C(=O)NC1CCNCC1)c1cc(F)cc(F)c1,binding,competition with immobilised ligand,1 µM,100%
Cc1nc(N2CC[C@@H](O)C2)ncc1-c1cc(C(F)(F)F)cc2[nH]ncc12,binding,competition with immobilised ligand,1 µM,100%
COc1ccnn2ncc(-c3ccnc(N(C)C)n3)c12,binding,,1 µM,100%
COc1cnc(Nc2cccc(S(N)(=O)=O)c2)nc1N1CCN(c2ccccc2)CC1,binding,competition with immobilised ligand,1 µM,74%
O=C(NCCCN1CCOCC1)c1ccc(Nc2ncc(Cl)c(-c3ccc(Cl)s3)n2)cc1,binding,competition with immobilised ligand,1 µM,100%
F[C@@H]1CCN(c2nccc(-c3cnn4ncccc34)n2)C1,binding,,1 µM,0%
O=C(c1ccc(Nc2ncc(Cl)c(-c3cc4ccccc4s3)n2)cc1)N1CCC(N2CCCC2)CC1,binding,competition with immobilised ligand,1 µM,100%
C=CC(=O)N1CCC(C(=O)NCC(=O)N2CCN(c3nc(-c4cnc(N)nc4C(F)F)nc(N4CCOCC4)n3)CC2)CC1,binding,competition with immobilised ligand,1 µM,79%
CNC(=O)Nc1ccc2c(c1)CC[C@@]21OC(=O)N(CC(=O)N(Cc2ccc(F)cc2)[C@@H](C)C(F)(F)F)C1=O,cell-free assay,competition with immobilised ligand,1 µM,100%
CN(C)c1ncc(F)c(-c2cnn3ncccc23)n1,binding,,1 µM,100%
NS(=O)(=O)c1cc(NC(=O)Cc2ccccc2)ccc1Oc1cccc(Cl)c1,cell-free assay,competition with immobilised ligand,1 µM,84%
CN(CCCC(F)(F)F)c1nccc(-c2cnn3ncccc23)n1,binding,,1 µM,80%
Nc1ncc2c(n1)-c1c([nH]c3ccc(C#CC4CC4)cc13)CCCC2,binding,competition with immobilised ligand,1 µM,97%
CCC(=O)N[C@H]1CC[C@@H](C(=O)N(C)c2ccc(-c3nc4ccccc4o3)cc2)C1,cell-free assay,competition with immobilised ligand,1 µM,100%
C[C@H]1CCN(c2nccc(-c3cnn4ncccc34)n2)C1,binding,,1 µM,100%
CN(c1ccnc(CNc2nc(Nc3ccc4c(c3)CC(=O)N4)ncc2C(F)(F)F)n1)S(C)(=O)=O,cell-free assay,competition with immobilised ligand,1 µM,100%
N[C@@H]1CCN(c2nccc(-c3cnn4ncccc34)n2)C1,binding,,1 µM,100%
